Laboratory results: ChEMBL document CHEMBL1148008, “Antimicrobial and cytotoxic activity of agelasine and agelasimine analogs” (Bioorg Med Chem, 2007)
Values after ≈ are worked out from the molar mass of the structure shown.

Columns and labels:
[1] = system: Mycobacterium tuberculosis; experiment: Antimicrobial activity against Mycobacterium tuberculosis at 6.25 ug/mL after 20 hrs by broth microdilution method; format: functional
[2] = system: Escherichia coli; experiment: Antibacterial activity against Escherichia coli ATCC 25922 after 20 hrs by broth microdilution method; format: functional; settings: ATCC 25922, 20 h
How it was run: (§1)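 Strains grown 24 h at 35 °C on tryptone-soya agar. Colonies suspended in saline to 0.5 McFarland, then diluted 1:10 in Mueller-Hinton broth (~10⁷ CFU/mL). Inoculum added to twofold dilutions in broth (final 0.125–32 µg/mL) in triplicate. Incubated aerobically at 35 °C for 20 h. MIC is the lowest concentration giving complete growth inhibition. Repeated at least once; gentamycin/streptomycin served as QC.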

[3] = system: Staphylococcus aureus; experiment: Antibacterial activity against Staphylococcus aureus ATCC 25923 after 20 hrs by broth microdilution method; format: functional; how it was run: as §1
[4] = system: U-937/GTB; experiment: Cytotoxicity against U937 GTB cells; format: functional, cell-based; settings: Homo sapiens
How it was run: (§2)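 Fluorometric microculture cytotoxicity assay (FMCA) read-out; IC50 values reported.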

[5] = system: ACHN; experiment: Cytotoxicity against ACHN cells; format: functional, cell-based; settings: Homo sapiens; how it was run: as §2
[6] = Cytotoxicity against RPMI 8226/s cells; format: functional, cell-based; settings: Homo sapiens, RPMI8226/S; how it was run: as §2
[7] = Cytotoxicity against CEM/s cells; format: functional, cell-based; settings: Homo sapiens; how it was run: as §2
[8] = system: Mycobacterium tuberculosis; experiment: Antimicrobial activity against Mycobacterium tuberculosis after 20 hrs by broth microdilution method; format: functional

| Compound | inhibition at 6.25 µg/mL [1] [%] | MIC [2] [µg/mL] | MIC ([3]; ATCC 25923, 20 h) [µg/mL] | IC50 [4] [µM] | IC50 [5] [µM] | IC50 [6] [µM] | IC50 [7] [µM] | MIC [8] [µg/mL] | MIC [3] [µg/mL] |
| --- | --- | --- | --- | --- | --- | --- | --- | --- | --- |
| Cn1cnc2c(N)[n+](Cc3ccccc3)cnc21.[Br-] | 0 | > 32 | > 32 |  |  |  |  |  |  |
| COc1cccc2c1C(=O)c1c(O)c3c(c(O)c1C2=O)C[C@@](O)(C(=O)CO)C[C@@H]3O[C@H]1C[C@H](N)[C@H](O)[C@H](C)O1 [DOXORUBICIN] |  |  |  | 0.11 | 14.2 | 0.13 | 0.18 |  |  |
| CO/N=c1\[nH]cnc2c1[n+](C/C=C(\C)CC/C=C(\C)CC/C=C(\C)CCC=C(C)C)cn2C(C)C | 100 |  |  | 1.1 | 2.45 | 0.886 | 2.05 | 1.56 |  |
| CC(C)=CCC/C(C)=C/CC/C(C)=C/CC/C(C)=C/Cn1cnc2c1C(=N)NCN2C | 99 | 16 (≈ 37.8 µM) | 8 (≈ 18.9 µM) | > 80 | > 80 | 18.2 | 21.7 |  |  |
| CC(C)=CCC/C(C)=C/CC/C(C)=C/CC/C(C)=C/C[n+]1cn(CCC#N)c2nc[nH]/c(=N\OCc3ccccc3)c21 | 86 | > 32 | > 32 | 24.2 | 38.9 | 9.46 | 19.1 |  |  |
| CC(C)=CCC/C(C)=C/CC/C(C)=C/CC/C(C)=C/Cn1cnc2ncnc(Cl)c21 | 33 | > 32 | > 32 | 5.07 | 6.75 | 5.2 | 6.79 |  |  |
| C/C(=C\C[n+]1cn(C)c2nc[nH]/c(=N\OCc3ccccc3)c21)CCCC(C)CCCC(C)CCCC(C)C (stereo unspecified) | 72 | > 32 | > 32 | 10.8 | 20.5 | 7.07 | 6.3 |  |  |
| CO[C@H]1/C=C/O[C@@]2(C)Oc3c(C)c(O)c4c(O)c(c(/C=N/N5CCN(C)CC5)c(O)c4c3C2=O)NC(=O)/C(C)=C\C=C\[C@H](C)[C@H](O)[C@@H](C)[C@@H](O)[C@@H](C)[C@H](OC(C)=O)[C@@H]1C [RIFAMPIN] |  |  |  |  |  |  |  | 0.25 (≈ 0.304 µM) |  |
| Cn1c[n+](Cc2ccccc2)c2ccccc21 | 19 |  |  |  |  |  |  |  |  |
| C=CCn1c[n+](C/C=C(\C)CC/C=C(\C)CC/C=C(\C)CCC=C(C)C)c2/c(=N/OC)[nH]cnc21 | 100 | > 32 | > 32 | 1.39 | 4.61 | 1.25 | 2.94 | 3.13 |  |
| CC(C)=CCC/C(C)=C\CC/C(C)=C/C[n+]1cn(C)c2ncnc(N)c21.[Cl-] | 8 | > 32 | 32 |  |  |  |  |  |  |
| CC(=O)O[C@H]1C(=O)[C@@]2(C)[C@H]([C@H](OC(=O)c3ccccc3)[C@]3(O)C[C@H](OC(=O)[C@H](O)[C@@H](NC(=O)c4ccccc4)c4ccccc4)C(C)=C1C3(C)C)[C@]1(OC(C)=O)CO[C@@H]1C[C@@H]2O [PACLITAXEL] |  |  |  | 0.0059 | 31.5 | 0.007 | 0.007 |  |  |
| CC(C)=CCC/C(C)=C/CC/C(C)=C/C[n+]1cn(C)c2ncnc(N)c21.[Cl-] | 13 | > 32 | > 32 | > 80 | > 80 | > 80 | > 80 |  |  |
| GENTAMICIN |  |  |  |  |  |  |  |  | 0.1 |
| Cn1c[n+](Cc2ccccc2)c2/c(=N/OC(C)(C)C)[nH]cnc21 | 53 |  |  |  |  |  |  |  |  |
| CO/N=c1\[nH]cnc2c1[n+](C/C=C(\C)CCCC(C)CCCC(C)CCCC(C)C)cn2C (stereo unspecified) | 56 | > 32 | > 32 | 5.4 | 16.9 | 3.75 | 7.92 |  |  |

| Compound | inhibition at 6.25 µg/mL [1] [%] | MIC [2] [µg/mL] | MIC ([3]; ATCC 25923, 20 h) [µg/mL] | IC50 [4] [µM] | IC50 [5] [µM] | IC50 [6] [µM] | IC50 [7] [µM] | MIC [8] [µg/mL] | MIC [3] [µg/mL] |
| --- | --- | --- | --- | --- | --- | --- | --- | --- | --- |
| CC(C)=CCC/C(C)=C/CC/C(C)=C/CC/C(C)=C/C[n+]1cn(C(c2ccccc2)c2ccccc2)c2nc[nH]/c(=N\OCc3ccccc3)c21 | 78 | > 32 | 8 | 4.24 | 17.2 | 59 | 9.11 |  |  |
| CC(C)=CCC/C(C)=C/CC/C(C)=C/CC/C(C)=C/C[n+]1cnc2c(ncn2C)c1N.[Br-] | 72 | > 32 | 8 | 39.4 | > 80 | 18.6 | 20.8 |  |  |
| CO/N=c1\[nH]cnc2c1[n+](Cc1ccccc1)cn2C | 4 | > 32 | > 32 | > 80 | > 80 | > 80 | > 80 |  |  |
| CO/N=c1\[nH]cnc2c1[n+](C/C=C(\C)CC/C=C(\C)CC/C=C(\C)CCC=C(C)C)cn2CCC#N | 100 | > 32 | 4 | 3.33 | 11.4 | 3.96 | 5.36 | > 6.25 |  |
| CO/N=c1\[nH]cnc2c1[n+](C/C=C(\C)CC/C=C(\C)CC/C=C(\C)CCC=C(C)C)cn2C(c1ccccc1)c1ccccc1 | 99 | > 32 | 8 | 1.97 | 4.75 | 2.6 | 3.54 | 3.13 |  |
| C/N=c1\ncn(C)c2ncn(C/C=C(\C)CC/C=C(\C)CC/C=C(\C)CCC=C(C)C)c12 | 94 | 16 (≈ 36.7 µM) | 3 (≈ 6.89 µM) | > 80 | > 80 | > 80 | > 80 | 3.13 (≈ 7.18 µM) |  |
| CO/N=c1\[nH]cnc2c1[n+](C/C=C(\C)CC/C=C(\C)CC/C=C(\C)CCC=C(C)C)cn2Cc1ccccc1 | 99 | > 32 | > 32 | 1.07 | 3.4 | 1.04 | 2.24 | 1.56 |  |
| CO/N=c1\[nH]cnc2c1[n+](C/C=C(\C)CCC=C(C)C)cn2C |  | > 32 | > 32 | 17.5 | > 80 | 18.4 | 27.4 |  |  |
| Cn1cnc(=N)c2c1ncn2Cc1ccccc1 | 0 |  |  |  |  |  |  |  |  |
| Cn1c[n+](Cc2ccccc2)c2/c(=N/OCc3ccccc3)[nH]cnc21 | 0 |  |  |  |  |  |  |  |  |
| CO/N=c1\[nH]cnc2ncn(C/C=C(\C)CC/C=C(\C)CC/C=C(\C)CCC=C(C)C)c12 | 74 | > 32 | > 32 | 3.31 | 18.1 | 3 | 5.69 |  |  |
| CC(C)=CCC/C(C)=C/CC/C(C)=C/CC/C(C)=C/Cn1cnc2nc[nH]/c(=N\OCc3ccccc3)c21 | 40 | > 32 | > 32 | 11.2 | 27.4 | 10.9 | 20.4 |  |  |
| CO/N=c1\[nH]cnc2c1[n+](C/C=C(\C)CC/C=C(\C)CCC1CCCCC1)cn2C |  | 16 | 6 |  |  |  |  |  |  |
| C=CC[n+]1cn(C)c2nc[nH]/c(=N\OC)c21 |  | > 32 | > 32 | > 80 | > 80 | > 80 | > 80 |  |  |
| C/C(=C\C[n+]1cn(C)c2ncnc(N)c21)CCCC(C)CCCC(C)CCCC(C)C (stereo unspecified) | 99 | > 32 | 4 | 3.18 | 11.3 | 2.41 | 5.82 | 6.25 |  |
| Cn1cc[n+](Cc2ccccc2)c1 | 19 |  |  |  |  |  |  |  |  |
